Assay results from PMC12222688 (Scientific Reports, 2025).
pIC50: −log10 of the molar value.

Target: plasma kallikrein (pKal) (Homo sapiens, UniProt P03952)
Test: cell-free fluorogenic substrate enzyme activity assay with recombinant pKal
Type: biochemical
Method in brief: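 Human recombinant plasma kallikrein was dissolved in deionized water and used with its protein-specific fluorogenic substrate under cell-free conditions. Test compound, at concentrations up to 3000 µg/mL, was incubated with substrate solution for 30 min at 37 °C. Fluorescence was read on a microplate reader. Autofluorescence was subtracted, and relative fluorescence units were normalized to blank samples.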

Chain of plasma kallikrein (pKal) (P03952 20-390): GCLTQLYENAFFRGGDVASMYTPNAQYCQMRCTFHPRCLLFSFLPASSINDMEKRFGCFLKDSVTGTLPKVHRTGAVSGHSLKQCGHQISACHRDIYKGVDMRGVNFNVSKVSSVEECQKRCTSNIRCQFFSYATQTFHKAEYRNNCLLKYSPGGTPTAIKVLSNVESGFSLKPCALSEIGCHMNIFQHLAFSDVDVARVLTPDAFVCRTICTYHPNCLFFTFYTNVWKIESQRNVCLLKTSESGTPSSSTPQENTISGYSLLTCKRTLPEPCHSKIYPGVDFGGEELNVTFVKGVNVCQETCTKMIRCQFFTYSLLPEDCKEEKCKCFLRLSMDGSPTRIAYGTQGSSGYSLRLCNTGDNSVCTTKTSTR
Chain of plasma kallikrein (pKal) (P03952 391-638): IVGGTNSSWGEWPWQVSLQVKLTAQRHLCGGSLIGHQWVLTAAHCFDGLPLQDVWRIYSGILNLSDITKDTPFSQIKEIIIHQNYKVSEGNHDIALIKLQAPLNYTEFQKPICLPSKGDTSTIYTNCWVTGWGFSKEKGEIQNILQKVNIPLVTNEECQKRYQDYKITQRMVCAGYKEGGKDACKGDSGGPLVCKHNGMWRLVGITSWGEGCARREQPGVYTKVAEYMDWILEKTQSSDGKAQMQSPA

pIC50: 3.51
Structure (SMILES): C[C@@H]1O[C@@H](O[C@@H]2[C@@H](O)[C@H](OCCc3ccc(O)c(O)c3)O[C@H](CO)[C@H]2OC(=O)/C=C/c2ccc(O)c(O)c2)[C@H](O)[C@H](O)[C@H]1O [acteoside]
